# KCNK9 block: human KCNK9 channel inhibition. hit rate 1.2% among 310,000. Q9NPC2. HEK293 KCNK9, FluxOR thallium flux fluorescence; active compounds read low. B-score at 10 µM;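 active = ratio B-score over 3 SD below the library mean, with starting fluorescence within 5 SD of its mean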;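 also: negative B-score means less thallium flux so channel inhibition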
# KCNQ1 block: inhibitors of human KCNQ1 potassium channel; P51787; CHO-K1 KCNQ1, FluxOR thallium flux fluorescence; active compounds read high; B-score at 10 µM; hit rate 1.3% among 310,000;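 active = compounds whose thallium flux B-score, printed positive for inhibition, exceeds three library SD while starting fluorescence stays within three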;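 also: channel opened by potassium depolarization with thallium stimulus after 20 min compound exposure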
# PHOSPHO1 block: PHOSPHO1 (human) inhibition. recombinant PHOSPHO1, absorbance phosphatase assay. inhibition, % at 13.3 µM. AID 1565. hit rate 1.1% among 290,000; in the data active = inhibition above about 60%
# Target sequence (Q8TCT1 whole entry, looked up): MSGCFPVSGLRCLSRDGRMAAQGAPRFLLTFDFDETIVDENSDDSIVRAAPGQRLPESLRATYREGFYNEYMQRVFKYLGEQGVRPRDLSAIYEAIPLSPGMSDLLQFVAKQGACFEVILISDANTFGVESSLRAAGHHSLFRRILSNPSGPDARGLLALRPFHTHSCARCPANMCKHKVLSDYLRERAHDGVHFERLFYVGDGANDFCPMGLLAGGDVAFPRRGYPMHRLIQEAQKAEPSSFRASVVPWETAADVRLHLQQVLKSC
# KCNK3 inh: human KCNK3 channel inhibition, primary screen; CHO-KCNK3 thallium flux, FluxOR fluorescence; active compounds read low; B-score at 10 µM; O14649; hit rate 0.84% among 340,000; AID 602410;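 active = B-score under library mean minus 4 SD, starting fluorescence ratio at most library mean plus 5 SD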;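 also: more negative B-score means stronger inhibition of thallium flux through KCNK3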
# hERG rescue: shields human hERG channel from block by proarrhythmic agents. activation (rescue from dofetilide block), less the hit threshold, % at 10 µM. hit rate 0.51% among 310,000. AID 1511. Q12809. CHO-hERG, FluxOR thallium flux, dofetilide IC70 present;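 active = activation above the mean of controls blocked by dofetilide plus 5 SD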;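 also: thallium influx through hERG after potassium depolarization seen as dye fluorescence rise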
# KCNQ1 pot: potentiates or activates the human KCNQ1 potassium channel | CHO-K1 KCNQ1, thallium flux FluxOR fluorescence; active compounds read high | B-score at 10 µM | hit rate 0.35% among 310,000 | AID 2648;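 active = fluorescence ratio B-score, a plate-corrected score, at least three library SD, with initial intensity B-score within 5 SD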
#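 Assay system: CHO-K1 cells stably expressing KCNQ1. Medium: assay buffer for compound exposure, DMSO matched across wells. Timing: 37 °C overnight plating, 90-min dark dye load, 20-min compound pretreatment. Signal: kinetic FluxOR fluorescence, 10 s baseline plus 110 s post-stimulus.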
# KCNK9 block conf: confirmation of human KCNK9 potassium channel inhibitors; shares compounds with KCNK9 block; HEK293 KCNK9 cells, FluxOR thallium flux fluorescence; inhibition, % at 10 µM; hit rate 43% among 4,900;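 active = thallium signal inhibited by more than 5 SD of the compound-free buffer control wells, on both duplicate plates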
# Kir21 sel: mouse Kir2.1 off-target activity of KCNK9 modulators; shares compounds with KCNK9 block; Kir2.1 cells, FluxOR thallium flux fluorescence; inhibition, % at 10 µM; hit rate 4% among 4,900;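 active = thallium signal drop more than 5 SD beyond the mean of the no-compound control wells, seen in both duplicate plates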;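 also: signal is fluorescence rise after thallium addition divided by baseline fluorescence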
# Target sequence (P35561 whole entry, looked up): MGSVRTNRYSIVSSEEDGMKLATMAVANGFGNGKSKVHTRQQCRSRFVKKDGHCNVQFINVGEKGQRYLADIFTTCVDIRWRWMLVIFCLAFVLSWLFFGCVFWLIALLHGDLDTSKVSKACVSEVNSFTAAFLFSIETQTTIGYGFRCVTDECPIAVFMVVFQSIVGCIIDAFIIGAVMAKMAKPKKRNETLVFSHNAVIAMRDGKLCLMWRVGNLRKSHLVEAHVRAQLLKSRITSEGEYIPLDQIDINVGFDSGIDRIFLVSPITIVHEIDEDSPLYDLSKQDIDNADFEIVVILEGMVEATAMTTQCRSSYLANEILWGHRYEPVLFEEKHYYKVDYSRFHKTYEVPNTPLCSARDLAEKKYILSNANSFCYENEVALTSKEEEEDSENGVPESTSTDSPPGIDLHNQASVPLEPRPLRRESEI
# KCNK9 uninduced: second counter-screen for KCNK9 modulators: effect in non-induced cells; shares compounds with KCNK9 block; non-induced KCNK9-HEK293, FluxOR thallium flux; inhibition, % at 10 µM; hit rate 40% among 4,900; AID 492997;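 active = thallium signal drop beyond 5 SD of the untreated control mean, on both duplicate plates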
# KCNK3 inh conf: confirmation of human KCNK3 two-pore domain potassium channel inhibitors | hit rate 99% among 2,400 | AID 651638 | shares compounds with KCNK3 inh | ratio percent of control, % at 10 µM | CHO-KCNK3 thallium flux, FluxOR fluorescence; 0% buffer, 100% carvedilol maximal block;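 active = ratio percent of control, averaged over triplicates, above buffer control mean plus 5 SD, cut at about 64% in these data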;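 also: ratio is the fluorescence rise from min to max over baseline after thallium stimulus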
# KCNK3 noninduced: counter-screen for KCNK3 inhibitors: effect in non-induced cells; AID 651747; non-induced KCNK3 parental cells, FluxOR thallium flux; active compounds read low; shares compounds with KCNK3 inh; hit rate 40% among 2,400; thallium flux ratio (lower = more inhibition) at 10 µM;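 active = thallium flux ratio, averaged over three wells, more than 5 SD below the buffer control mean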;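 also: host cells are CHO cells without KCNK3 induction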
# Hits are given with their value; . = inactive; / = not tested or not shown. Only some compounds are listed: those with a hit (about 4% of all), similar ones and a draw of the others.
SMILES,KCNK9 block,KCNQ1 block,PHOSPHO1 block,KCNK3 inh,hERG rescue,KCNQ1 pot,KCNK9 block conf,Kir21 sel,KCNK9 uninduced,KCNK3 inh conf,KCNK3 noninduced
Cc1[nH]c2ccc(F)cc2c1CCN(Cc1cccnc1)C(=S)Nc1ccc(F)cc1,-9.6,.,.,-9.5,.,.,.,.,26%,103,.
CCC(=O)Nc1cccc(C(=O)/C=C/c2cc(Br)ccc2OC)c1,-10,.,.,-9.3,.,.,38%,.,30%,138,.
CCCCC(=O)Nc1cccc(-c2csc(-c3ccccc3)n2)c1,-10,9,.,-10,.,.,50%,.,30%,125,0.15
O=C(N/N=C/c1ccncc1)c1ccccc1[N+](=O)[O-],.,.,.,.,.,.,/,/,/,/,/
O=C(O)C1CCCN1C(=O)Nc1ccccc1 (configuration not stated),.,.,.,.,.,.,/,/,/,/,/
Cc1cccc(/C(N)=N/OC(=O)CCCN2C(=O)c3ccccc3C2=O)c1,.,.,.,.,.,.,.,.,.,/,/
Cc1ccc2c(CN(C)Cc3ccccc3)cc(=O)oc2c1C,.,.,.,-9.3,.,.,.,.,.,92,.
Cc1sc2nc(C3CC3)nc(SCC(=O)N3CCc4ccccc4C3)c2c1C,.,.,.,.,.,.,.,.,.,/,/
COc1cccc(-n2cc(CN(C)Cc3nc(Cc4cccc(F)c4)no3)cn2)c1,.,.,.,.,.,.,.,.,.,/,/
Cc1cccc(OCC(=O)Nc2ccccc2N2CCCCC2)c1,-9.9,.,.,-9.9,.,.,77%,.,47%,98,.
O=S(=O)(c1cc(Cl)c(Cl)cc1Cl)N1CCN2CCCC2C1 (configuration not stated),.,.,/,.,.,.,/,/,/,/,/
NS(=O)(=O)c1ccc(N2N=C(c3ccccc3)CC2c2cccc(Cl)c2)cc1 (configuration not stated),/,/,/,.,/,/,/,/,/,/,/
COC(=O)c1ccc(CSc2nc3ccccc3c(=O)n2Cc2ccco2)o1,-12,.,.,-11,.,.,.,.,38%,118,.
Cc1cccc(NC(=O)CN2CCC(C(=O)c3ccc4c(c3)OCCO4)CC2)c1,.,.,.,.,.,.,.,.,.,/,/
COC(=O)c1nn(-c2ccccc2)c(-c2ccccc2)c1C(=O)c1ccccc1,-9.4,.,.,-8.9,.,.,48%,.,.,106,.
CCCCCCCCCC[n+]1cccc2c3ccccc3ccc21,-15,.,.,.,.,.,73%,.,36%,72,.
CC(C)(C)n1nnnc1C(c1cccs1)N(Cc1ccccc1)Cc1cccnc1 (configuration not stated),-13,.,.,.,.,.,66%,.,54%,118,.
CCOC(=O)c1c(NC(=O)CSc2nnc(-c3c[nH]c4ccccc34)n2CCOC)sc2c1CCCCC2,.,.,.,.,.,.,/,/,/,/,/
Cc1cc(C)cc(-n2c(C)cc(/C=N/NC(=O)CSc3ncccn3)c2C)c1,-14,.,.,-11,.,.,60%,.,32%,94,.
CC(C)=CCc1cc([C@@H]2CC(=O)c3ccc(O)c(CC=C(C)C)c3O2)ccc1O,-11,.,/,-16,.,.,61%,.,30%,141,0.12
C(=C\c1ccccc1)/CN1CCN(Cc2nc(Cc3ccccc3)no2)CC1,.,.,.,.,.,.,.,.,.,/,/
O=C(CN1CCOCC1)Nc1ccc(Oc2ccc(NC(=O)CN3CCOCC3)cc2)cc1,.,.,.,.,.,.,/,/,/,/,/
COCCOC(=O)C1=C(C)NC(=O)NC1c1cn(-c2ccccc2)nc1-c1cccs1 (configuration not stated),.,.,.,.,.,.,/,/,/,/,/
CC1CN(S(=O)(=O)c2cccc(C(=O)N(CCc3ccccc3)Cc3ccccc3)c2)CC(C)O1 (configuration not stated),.,.,/,.,.,.,.,.,.,/,/
COc1cccc(-n2c(C)cc(/C=C3/C(=N)N4C(=NC3=O)SN=C4S(C)(=O)=O)c2C)c1,.,.,.,.,.,.,/,/,/,/,/
SMILES,KCNK9 block,KCNQ1 block,PHOSPHO1 block,KCNK3 inh,hERG rescue,KCNQ1 pot,KCNK9 block conf,Kir21 sel,KCNK9 uninduced,KCNK3 inh conf,KCNK3 noninduced
Cc1ccc([N+](=O)[O-])cc1-c1[nH]c(-c2ccc(O)c(O)c2)nc1-c1ccccc1,-9,.,.,-9.8,.,.,40%,.,.,111,.
CCN(CC)C(=O)Cn1cc(C(=O)C(=O)N2CCN(C)CC2)c2ccccc21,.,.,.,.,.,.,/,/,/,/,/
Clc1ccc(-c2nc3cnccn3c2Nc2ccc3c(c2)OCO3)cc1,-12,.,.,-9.7,.,.,60%,.,24%,105,.
Cn1c(SCC(=O)NCc2ccccc2)ncc(C(=O)Nc2ccccc2)c1=O,.,.,/,.,.,.,/,/,/,/,/
COc1ccc(CNC(=O)CSc2nnc(Cn3nnc4ccccc43)n2C)cc1,.,.,.,.,.,.,/,/,/,/,/
CCOc1ccc(CCNC(=O)COC(=O)c2cccc(S(=O)(=O)N3CCCC3)c2)cc1OCC,-9.4,.,/,-9.2,.,.,38%,.,36%,65,.
Cc1ccc(S(=O)(=O)NC(=O)c2ccc(-c3ccc(C)c4ccccc34)o2)cc1,.,.,.,.,.,.,.,.,.,/,/
CC(C)(C)c1cc(NC(=O)COC(=O)c2nccnc2N)n(-c2ccccc2)n1,-8.6,.,.,-9.1,.,.,52%,.,32%,94,.
O=S(=O)(c1ccc(Br)s1)N1CCC(Cc2ccccc2)CC1,.,.,.,-9.1,.,.,.,.,.,100,.
Cc1cc(C)c2cc(CN(CC3CCCO3)C(=S)NCc3ccco3)c(=O)[nH]c2c1 (configuration not stated),-9.5,.,.,-9.8,.,.,29%,.,33%,113,.
C=CCOC(=O)C1=C(C)NC(SCC)=C(C#N)C1c1ccc(Cl)cc1 (configuration not stated),-8.4,9,.,-8.8,.,.,.,.,40%,116,.
O=C(O)CSc1nnc(SCc2cccc3ccccc23)s1,.,.,.,.,.,.,/,/,/,/,/
